Measured values published in ChEMBL document CHEMBL3745688, “Discovery of novel hybrids of diaryl-1,2,4-triazoles and caffeic acid as dual inhibitors of cyclooxygenase-2 and 5-lipoxygenase for cancer therapy” (Eur J Med Chem, 2016).

Columns and labels:
[1] = molecular target: T1, Prostaglandin G/H synthase 2 (Rattus norvegicus, UniProt P35355); assay: Inhibition of COX2 in rat abdominal macrophages assessed as PGE2 production pretreated for 30 mins followed by addition of 10 uM arachidonic acid as substrate for 20 mins by EIA
T1 sequence (P35355 whole entry): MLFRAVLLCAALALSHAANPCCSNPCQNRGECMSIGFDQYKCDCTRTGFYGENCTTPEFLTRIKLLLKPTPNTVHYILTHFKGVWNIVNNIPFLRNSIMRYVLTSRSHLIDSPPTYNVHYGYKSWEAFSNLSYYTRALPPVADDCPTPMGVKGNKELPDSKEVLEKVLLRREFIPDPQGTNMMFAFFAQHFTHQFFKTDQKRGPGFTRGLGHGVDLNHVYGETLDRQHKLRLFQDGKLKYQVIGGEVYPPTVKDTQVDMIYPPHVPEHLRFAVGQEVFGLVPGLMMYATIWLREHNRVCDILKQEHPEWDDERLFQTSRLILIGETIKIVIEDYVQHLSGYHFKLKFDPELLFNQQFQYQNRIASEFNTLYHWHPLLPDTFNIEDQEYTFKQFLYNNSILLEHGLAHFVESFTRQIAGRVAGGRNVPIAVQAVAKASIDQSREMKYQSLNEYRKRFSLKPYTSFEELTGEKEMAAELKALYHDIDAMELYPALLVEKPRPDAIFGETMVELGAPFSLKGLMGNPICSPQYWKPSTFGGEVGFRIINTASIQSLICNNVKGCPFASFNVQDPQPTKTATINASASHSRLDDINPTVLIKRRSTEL

[2] = molecular target: T2, Polyunsaturated fatty acid 5-lipoxygenase (Rattus norvegicus, UniProt P12527); assay: Inhibition of 5-LOX in Sprague-Dawley rat leukocytes assessed as A23187 stimulated LTB4 production pretreated for 30 mins followed by addition of A23187 for 30 mins by EIA; type: cell-based
T2 sequence (P12527 whole entry): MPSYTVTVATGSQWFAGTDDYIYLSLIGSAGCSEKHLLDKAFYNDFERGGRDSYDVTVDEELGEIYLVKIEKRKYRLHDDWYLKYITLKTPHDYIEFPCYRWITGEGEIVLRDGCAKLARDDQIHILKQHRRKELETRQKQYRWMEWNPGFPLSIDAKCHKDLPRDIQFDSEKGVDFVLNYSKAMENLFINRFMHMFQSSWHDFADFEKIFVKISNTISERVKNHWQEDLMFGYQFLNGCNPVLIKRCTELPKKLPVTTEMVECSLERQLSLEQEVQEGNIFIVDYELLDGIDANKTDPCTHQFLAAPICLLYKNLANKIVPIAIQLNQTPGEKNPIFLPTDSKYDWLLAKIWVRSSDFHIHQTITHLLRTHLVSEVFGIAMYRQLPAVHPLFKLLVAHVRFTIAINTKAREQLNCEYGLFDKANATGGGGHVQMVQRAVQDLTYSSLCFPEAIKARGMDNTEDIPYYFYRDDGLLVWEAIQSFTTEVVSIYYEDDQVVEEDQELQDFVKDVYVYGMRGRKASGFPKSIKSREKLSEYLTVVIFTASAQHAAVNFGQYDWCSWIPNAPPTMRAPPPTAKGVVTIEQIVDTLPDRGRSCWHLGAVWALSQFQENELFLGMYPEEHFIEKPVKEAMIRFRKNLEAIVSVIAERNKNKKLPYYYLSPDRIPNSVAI
Procedure, shortened: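 Rat peritoneal leukocytes collected from Sprague-Dawley rats primed i.p. with 0.2% glycogen (20 mL/kg). Cells in Hanks solution plated at 1.0×10^6/well and held 10 min at 37 °C. Pretreated 30 min with L-cysteine (10 mM), indomethacin (1 mg/L) and compound or DMSO. A23187 added for 30 min. LTB4 in the clarified supernatant measured by EIA; % inhibition from OD; IC50 by Bliss method.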

[3] = molecular target: T3, Prostaglandin G/H synthase 1 (Bos taurus, UniProt O62664); assay: Inhibition of COX1 in calf endotheliocyte assessed as 6keto-PGF1alpha production pretreated for 20 mins followed by addition of 10 uM arachidonic acid as substrate for 20 mins by radioimmuno assay
T3 sequence (O62664 whole entry): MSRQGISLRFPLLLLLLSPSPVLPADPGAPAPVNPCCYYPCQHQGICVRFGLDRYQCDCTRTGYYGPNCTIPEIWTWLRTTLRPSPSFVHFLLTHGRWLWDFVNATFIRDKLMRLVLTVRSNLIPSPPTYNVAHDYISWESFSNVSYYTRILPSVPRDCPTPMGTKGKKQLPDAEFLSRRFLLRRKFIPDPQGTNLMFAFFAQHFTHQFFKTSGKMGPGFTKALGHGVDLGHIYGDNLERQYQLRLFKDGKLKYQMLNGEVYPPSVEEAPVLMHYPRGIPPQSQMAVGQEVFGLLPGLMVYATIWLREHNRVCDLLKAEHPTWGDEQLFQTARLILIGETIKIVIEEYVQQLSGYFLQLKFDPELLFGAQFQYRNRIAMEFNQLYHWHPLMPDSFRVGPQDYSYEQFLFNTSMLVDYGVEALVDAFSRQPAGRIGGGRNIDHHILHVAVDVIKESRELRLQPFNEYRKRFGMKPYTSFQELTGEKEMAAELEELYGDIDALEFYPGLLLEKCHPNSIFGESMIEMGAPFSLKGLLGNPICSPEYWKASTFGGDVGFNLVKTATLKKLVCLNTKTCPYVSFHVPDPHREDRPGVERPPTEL
Procedure, shortened: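 Endothelial cells from neonatal calf thoracic aorta plated at 1.0×10^6 in DMEM with 10% FBS and grown 24 h at 37 °C in 5% CO₂. Compound or DMSO added for 20 min, then arachidonic acid (10 μM) for another 20 min. 6-keto-PGF1α in the medium quantified by radioimmunoassay. IC50 is the mean of four determinations.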

[4] = Selectivity index, ratio of IC50 for rat COX2 to IC50 for calf COX1
Procedure, shortened: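 Ratio of COX-2 IC50 to COX-1 IC50. COX-2 was measured in rat peritoneal macrophages: 1.0×10^6/well in RPMI 1640 with 5% FCS, grown 24 h, COX-1 inactivated with 1 mM aspirin, COX-2 induced with LPS 1 µg/mL for 6 h, compound added for 30 min, then arachidonic acid 10 µM for 20 min, PGE2 read by EIA. COX-1 was measured in calf aortic endothelial cells by 6-keto-PGF1α radioimmunoassay.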

A549 = assay: Antiproliferative activity against human A549 cells after 72 hrs by MTT assay; type: functional, cell-based; conditions: A549, 72 h
Procedure, shortened: (§1)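 Cells seeded at 5×10^4/well, grown 24 h at 37 °C in 5% CO₂, then exposed to compounds dissolved in DMSO at a range of concentrations for 72 h. MTT (5 mg/mL in PBS) added for 4 h, then OD read at 570 nm. IC50 taken from dose-response curves, mean ± S.D. of three independent experiments.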

[5] = Antiproliferative activity against human Caco2 cells after 72 hrs by MTT assay; type: functional, cell-based; conditions: Caco-2, 72 h; procedure, shortened: as §1
[6] = Antiproliferative activity against human PC3 cells after 72 hrs by MTT assay; type: functional, cell-based; conditions: PC-3, 72 h; procedure, shortened: as §1
[7] = Antiproliferative activity against mouse B16F10 cells after 72 hrs by MTT assay; type: functional, cell-based; conditions: B16-F10, 72 h; procedure, shortened: as §1
Mus musculus [8] = assay: Toxicity in mouse xenografted with B16F10 cells assessed as body weight at 20 mg/kg, iv measured after 25 days (reference value: 28.1 +/- 1.7 g); type: organism-based, B16-F10; conditions: in vivo, 600 h
[9] = Antitumor activity against mouse B16F10 cells xenografted in mouse assessed as inhibition of tumor growth at 20 mg/kg, iv after 25 days; type: functional; conditions: B16-F10, iv, 600 h
Mus musculus [10] = assay: Toxicity in mouse xenografted with B16F10 cells assessed as body weight at 40 mg/kg, iv measured after 25 days (reference value: 28.1 +/- 1.7 g); type: organism-based, B16-F10; conditions: in vivo, 600 h
Procedure, shortened: (§2)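 B16-F10 cells implanted subcutaneously in the right oxter of ICR mice weighing 18-22 g. After 7 days, animals weighed and randomized into groups of 10. Dosed intravenously with vehicle (saline with 1% DMSO/2% poloxamer, 0.4 ml/mouse), 40 mg/kg test agent, or 5-FU 20 mg/kg. Killed on day 25 after implantation. Tumors excised and weighed; inhibition = (1 − treated/vehicle mean tumor weight)×100; body weights recorded at start and end.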

[11] = Antitumor activity against mouse B16F10 cells xenografted in mouse assessed as inhibition of tumor growth at 40 mg/kg, iv after 25 days; type: functional; conditions: B16-F10, iv, 600 h; procedure, shortened: as §2
[12] = molecular target: T4, Prostaglandin G/H synthase 2 (Homo sapiens, UniProt P35354); assay: Inhibition of COX-2 (unknown origin)
T4 sequence (P35354 whole entry): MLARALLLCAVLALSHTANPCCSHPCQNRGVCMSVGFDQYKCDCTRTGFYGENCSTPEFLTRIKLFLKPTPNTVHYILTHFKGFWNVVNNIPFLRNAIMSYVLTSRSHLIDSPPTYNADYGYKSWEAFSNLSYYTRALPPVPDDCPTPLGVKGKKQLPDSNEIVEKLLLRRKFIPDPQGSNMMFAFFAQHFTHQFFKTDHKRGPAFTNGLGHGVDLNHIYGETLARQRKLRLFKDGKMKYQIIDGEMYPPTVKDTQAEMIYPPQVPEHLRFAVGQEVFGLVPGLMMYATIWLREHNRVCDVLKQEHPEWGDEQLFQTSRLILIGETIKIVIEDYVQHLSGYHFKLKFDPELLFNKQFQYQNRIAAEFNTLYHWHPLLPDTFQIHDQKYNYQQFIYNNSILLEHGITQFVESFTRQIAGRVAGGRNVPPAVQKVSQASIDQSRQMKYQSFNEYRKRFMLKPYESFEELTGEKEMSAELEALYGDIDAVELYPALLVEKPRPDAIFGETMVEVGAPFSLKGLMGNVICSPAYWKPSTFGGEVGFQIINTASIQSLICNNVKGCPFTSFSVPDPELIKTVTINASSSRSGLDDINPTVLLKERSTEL

| SMILES | IC50 [1] [µM] | IC50 [2] [µM] | IC50 [3] [µM] | Ratio IC50 [4] | IC50 (A549) [µM] | IC50 [5] [µM] | IC50 [6] [µM] | IC50 [7] [µM] | Activity (Mus musculus [8]) [g] | inhibition in vivo at 20 mg/kg [9] [%] | Activity (Mus musculus [10]) [g] | inhibition in vivo at 40 mg/kg [11] [%] | IC50 [12] [µM] |
| --- | --- | --- | --- | --- | --- | --- | --- | --- | --- | --- | --- | --- | --- |
| CS(=O)(=O)c1ccc(-c2nc(SCCCOC(=O)/C=C/c3ccccc3)nn2-c2ccc(Br)cc2)cc1 | 0.42 | 1.3 | 45.7 | 0.009 | 22.3 | 24.6 | 21.9 | 19.4 |  |  |  |  |  |
| O=c1[nH]cc(F)c(=O)[nH]1 [FLUOROURACIL] |  |  |  |  |  |  |  |  | 26 | 68.2 |  |  |  |
| COc1cc(/C=C/C(=O)OCCSc2nc(-c3ccc(S(C)(=O)=O)cc3)n(-c3ccc(C(F)(F)F)cc3)n2)ccc1O | 0.21 | 0.81 | 20.5 | 0.01 | 6.78 | 9.05 | 7.46 | 8.65 |  |  | 26.3 | 58.9 |  |
| CSc1nc(-c2ccc(S(N)(=O)=O)cc2)n(-c2ccc(Cl)cc2)n1 |  |  |  |  | 29.5 | 41.2 | 37.5 | 32.3 |  |  |  |  | 0.37 |
| CS(=O)(=O)c1ccc(-c2nc(SCCCNC(=O)/C=C/c3ccc(O)c(O)c3)nn2-c2ccc(F)cc2)cc1 | 0.12 | 0.71 | 13.2 | 0.009 | 22.1 | 20.9 | 23.1 | 18.7 |  |  |  |  |  |
